Converted amounts (≈) assume the structure as drawn. The source made the active and inactive calls. The rule behind the calls is not given here.
How the values were obtained:
Progesterone receptor = molecular target: T1, Progesterone receptor (Homo sapiens, UniProt P06401); assay: Antagonist activity at human progesterone receptor expressed in CHO-K1 cells harboring firefly luciferase gene after 20 hrs by One-Glo luciferase reporter gene assay; format: cell-based
T1 sequence (P06401 whole entry): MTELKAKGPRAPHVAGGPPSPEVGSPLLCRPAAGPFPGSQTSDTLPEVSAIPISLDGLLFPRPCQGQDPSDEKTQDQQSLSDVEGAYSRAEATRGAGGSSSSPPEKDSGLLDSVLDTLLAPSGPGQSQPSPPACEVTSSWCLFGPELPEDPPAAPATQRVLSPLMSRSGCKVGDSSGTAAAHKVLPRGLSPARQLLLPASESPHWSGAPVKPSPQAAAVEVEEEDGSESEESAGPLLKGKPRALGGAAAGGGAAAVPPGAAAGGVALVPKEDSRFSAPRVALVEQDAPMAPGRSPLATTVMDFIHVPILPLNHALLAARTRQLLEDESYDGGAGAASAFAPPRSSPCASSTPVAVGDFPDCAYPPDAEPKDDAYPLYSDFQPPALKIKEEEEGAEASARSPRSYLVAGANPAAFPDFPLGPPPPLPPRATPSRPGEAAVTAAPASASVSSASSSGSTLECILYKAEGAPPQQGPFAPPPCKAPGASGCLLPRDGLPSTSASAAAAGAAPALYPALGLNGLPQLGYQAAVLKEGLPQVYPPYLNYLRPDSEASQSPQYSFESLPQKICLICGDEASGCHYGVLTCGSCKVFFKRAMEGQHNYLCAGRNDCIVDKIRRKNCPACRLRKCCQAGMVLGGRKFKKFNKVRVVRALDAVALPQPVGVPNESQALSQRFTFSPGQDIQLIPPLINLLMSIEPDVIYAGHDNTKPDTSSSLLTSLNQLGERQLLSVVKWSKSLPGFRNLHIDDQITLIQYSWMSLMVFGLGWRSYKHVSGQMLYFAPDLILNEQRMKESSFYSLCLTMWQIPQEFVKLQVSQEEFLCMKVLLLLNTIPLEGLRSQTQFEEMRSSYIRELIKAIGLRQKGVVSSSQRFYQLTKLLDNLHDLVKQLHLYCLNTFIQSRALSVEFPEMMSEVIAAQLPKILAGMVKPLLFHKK
Outline: (§1)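 Cell-based luciferase reporter assays for GR, AR and PR, run in agonist and antagonist modes. Potency and Emax are averages of at least two determinations, reported with SD.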

Androgen receptor [1] = molecular target: T2, Androgen receptor (Homo sapiens, UniProt P10275); assay: Antagonist activity at human androgen receptor in human LNCAP cells harboring firefly luciferase gene after 20 hrs by One-Glo luciferase reporter gene assay; format: cell-based; outline: as §1
T2 sequence (P10275 whole entry): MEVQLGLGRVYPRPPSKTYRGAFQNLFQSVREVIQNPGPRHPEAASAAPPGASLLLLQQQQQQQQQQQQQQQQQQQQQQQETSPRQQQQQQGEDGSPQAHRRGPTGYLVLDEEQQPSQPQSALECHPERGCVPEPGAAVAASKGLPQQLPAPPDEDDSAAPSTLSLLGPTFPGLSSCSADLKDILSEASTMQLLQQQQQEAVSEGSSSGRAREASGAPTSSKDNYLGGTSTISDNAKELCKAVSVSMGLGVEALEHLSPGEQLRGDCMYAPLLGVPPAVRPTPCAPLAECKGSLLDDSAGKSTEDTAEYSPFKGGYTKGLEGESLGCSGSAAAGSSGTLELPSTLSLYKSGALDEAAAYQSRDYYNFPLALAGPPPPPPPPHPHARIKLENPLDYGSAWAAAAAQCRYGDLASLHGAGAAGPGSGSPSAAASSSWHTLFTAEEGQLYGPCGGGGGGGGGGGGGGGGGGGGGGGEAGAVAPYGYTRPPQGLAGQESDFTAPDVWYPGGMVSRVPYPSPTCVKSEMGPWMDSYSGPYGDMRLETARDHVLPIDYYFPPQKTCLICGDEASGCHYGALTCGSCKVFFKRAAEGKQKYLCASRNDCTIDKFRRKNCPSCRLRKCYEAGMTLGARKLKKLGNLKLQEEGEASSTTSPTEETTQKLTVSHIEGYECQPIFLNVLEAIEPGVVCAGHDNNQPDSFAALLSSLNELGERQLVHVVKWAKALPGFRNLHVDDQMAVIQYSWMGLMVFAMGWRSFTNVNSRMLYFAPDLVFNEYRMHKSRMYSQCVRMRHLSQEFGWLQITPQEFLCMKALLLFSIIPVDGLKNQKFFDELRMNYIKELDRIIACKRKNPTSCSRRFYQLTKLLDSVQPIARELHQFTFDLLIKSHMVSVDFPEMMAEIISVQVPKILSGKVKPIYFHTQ

Androgen receptor [2] = molecular target: T2, Androgen receptor; assay: Agonist activity at human androgen receptor in human LNCAP cells harboring firefly luciferase gene after 20 hrs by One-Glo luciferase reporter gene assay; format: cell-based
Glucocorticoid receptor [3] = molecular target: T3, Glucocorticoid receptor (Homo sapiens, UniProt P04150); assay: Antagonist activity at human glucocorticoid receptor expressed in CHO-K1 cells harboring firefly luciferase gene after 20 hrs by One-Glo luciferase reporter gene assay; format: cell-based
T3 sequence (P04150 whole entry): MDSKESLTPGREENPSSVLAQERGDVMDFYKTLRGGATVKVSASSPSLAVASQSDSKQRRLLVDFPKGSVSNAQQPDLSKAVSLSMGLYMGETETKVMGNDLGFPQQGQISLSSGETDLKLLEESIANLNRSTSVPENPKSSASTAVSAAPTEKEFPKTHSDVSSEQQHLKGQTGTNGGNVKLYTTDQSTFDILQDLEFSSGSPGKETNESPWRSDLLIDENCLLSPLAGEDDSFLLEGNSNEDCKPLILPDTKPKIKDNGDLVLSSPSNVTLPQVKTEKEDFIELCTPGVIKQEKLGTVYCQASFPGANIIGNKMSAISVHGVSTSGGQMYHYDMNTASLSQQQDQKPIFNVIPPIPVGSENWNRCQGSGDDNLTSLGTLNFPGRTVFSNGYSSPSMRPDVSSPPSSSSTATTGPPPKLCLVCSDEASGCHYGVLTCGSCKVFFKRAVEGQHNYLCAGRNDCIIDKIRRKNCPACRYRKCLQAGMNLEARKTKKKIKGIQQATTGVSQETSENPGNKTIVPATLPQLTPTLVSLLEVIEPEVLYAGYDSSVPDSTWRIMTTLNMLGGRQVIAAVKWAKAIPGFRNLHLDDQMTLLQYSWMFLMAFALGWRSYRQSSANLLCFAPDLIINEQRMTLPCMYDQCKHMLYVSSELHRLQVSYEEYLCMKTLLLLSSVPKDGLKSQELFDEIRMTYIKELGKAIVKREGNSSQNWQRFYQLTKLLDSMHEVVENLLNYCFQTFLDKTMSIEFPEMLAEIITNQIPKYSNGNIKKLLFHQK

[4] = molecular target: T4, Progesterone receptor (Homo sapiens) (UniProt P06401); assay: Agonist activity at human progesterone receptor expressed in CHO-K1 cells harboring firefly luciferase gene after 20 hrs by One-Glo luciferase reporter gene assay; format: cell-based; outline: as §1
T4 sequence (whole entry): T1 sequence (P06401 whole entry)

Androgen receptor [5] = molecular target: T2, Androgen receptor; assay: Agonist activity at human androgen receptor in human LNCAP cells harboring firefly luciferase gene after 20 hrs by One-Glo luciferase reporter gene assay relative to mifepristone; format: cell-based; outline: as §1
[6] = molecular target: T5, Glucocorticoid receptor (Homo sapiens) (UniProt P04150); assay: Antagonist activity at human glucocorticoid receptor expressed in CHO-K1 cells harboring firefly luciferase gene assessed as inhibition of glucocorticoid receptor activity at 0.01 to 10000 nM after 20 hrs by One-Glo luciferase reporter gene assay relative to mifepristone; format: cell-based; set-up: scale not given: the % may be the effect or the level left; outline: as §1
T5 sequence (whole entry): T3 sequence (P04150 whole entry)

CYP3A4 = CYP3A4 (Homo sapiens, UniProt P08684); assay: Inhibition of CYP3A4 (unknown origin) at 10 uM using midazolam as substrate relative to control; format: ADME; conditions: probe midazolam
Chain of CYP3A4 (P08684 whole entry): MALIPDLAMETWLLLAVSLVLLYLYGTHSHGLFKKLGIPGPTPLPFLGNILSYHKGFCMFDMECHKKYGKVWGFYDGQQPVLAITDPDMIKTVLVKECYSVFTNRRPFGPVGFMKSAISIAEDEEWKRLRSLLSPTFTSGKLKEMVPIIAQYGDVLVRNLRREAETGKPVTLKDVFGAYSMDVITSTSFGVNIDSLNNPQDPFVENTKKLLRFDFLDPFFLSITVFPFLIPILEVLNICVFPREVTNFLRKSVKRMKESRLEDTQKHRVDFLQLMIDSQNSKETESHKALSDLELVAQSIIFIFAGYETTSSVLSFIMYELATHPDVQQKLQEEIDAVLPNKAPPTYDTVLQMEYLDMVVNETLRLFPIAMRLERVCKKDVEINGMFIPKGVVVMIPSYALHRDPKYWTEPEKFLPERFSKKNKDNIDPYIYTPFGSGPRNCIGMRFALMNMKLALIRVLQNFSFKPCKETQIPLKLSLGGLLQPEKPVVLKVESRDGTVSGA

CYP2C8 = molecular target: T6, CYP2C8 (Homo sapiens, UniProt P10632); assay: Inhibition of CYP2C8 (unknown origin) at 10 uM using paclitaxel as substrate relative to control; format: ADME; conditions: probe paclitaxel
T6 sequence (P10632 whole entry): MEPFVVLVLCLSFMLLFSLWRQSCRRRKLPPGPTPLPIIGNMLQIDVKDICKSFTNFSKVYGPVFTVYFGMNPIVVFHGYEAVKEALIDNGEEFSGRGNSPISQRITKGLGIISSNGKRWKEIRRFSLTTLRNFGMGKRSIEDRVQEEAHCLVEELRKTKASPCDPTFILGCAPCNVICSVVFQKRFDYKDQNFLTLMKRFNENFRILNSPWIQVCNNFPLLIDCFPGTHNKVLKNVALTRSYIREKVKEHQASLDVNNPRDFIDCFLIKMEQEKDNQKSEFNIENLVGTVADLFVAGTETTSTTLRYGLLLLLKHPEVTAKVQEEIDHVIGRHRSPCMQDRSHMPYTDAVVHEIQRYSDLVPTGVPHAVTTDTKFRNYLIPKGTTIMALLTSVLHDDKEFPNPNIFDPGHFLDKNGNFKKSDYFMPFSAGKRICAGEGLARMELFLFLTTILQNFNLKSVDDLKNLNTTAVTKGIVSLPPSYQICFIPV

Homo sapiens = organism: Homo sapiens; assay: Selectivity ratio, ratio of IC50 for human androgen receptor in human LNCAP cells to IC50 for human glucocorticoid receptor expressed in CHO-K1 cells harboring firefly luciferase gene; format: cell-based
Glucocorticoid receptor [7] = molecular target: T3, Glucocorticoid receptor; assay: Displacement of fluormone tracer from full length human recombinant glucocorticoid receptor expressed in baculovirus expression system incubated for 2 hrs by competitive fluorescence polarization binding assay
Glucocorticoid receptor [8] = molecular target: T3, Glucocorticoid receptor; assay: Antagonist activity at human glucocorticoid receptor expressed in CHO-K1 cells assessed as inhibition of glucocorticoid receptor-dexamethasone coactivator protein-protein interaction incubated for 24 hrs by bioluminescence assay; format: cell-based
[9] = Solubility of compound in fasted state simulated gastric fluid at pH 1.2; format: physicochemical
[10] = Solubility of compound in PBS at pH 7.4; format: physicochemical
[11] = Solubility of compound in fasted state simulated intestinal fluid at pH 6.5; format: physicochemical

| SMILES | IC50 (Progesterone receptor) [nM] | IC50 (Androgen receptor [1]) [nM] | EC50 (Androgen receptor [2]) [nM] | IC50 (Glucocorticoid receptor [3]) [nM] | agonist activity [4] | Emax at 20 h (Androgen receptor [5]) [%] | Activity [6] [%] | inhibition at 10 µM (CYP3A4) [%] | inhibition at 10 µM (CYP2C8) [%] | Ratio (Homo sapiens) | IC50 (Glucocorticoid receptor [7]) [nM] | IC50 (Glucocorticoid receptor [8]) [nM] | solubility [9] [µM] | solubility [10] [µM] | solubility [11] [µM] |
| --- | --- | --- | --- | --- | --- | --- | --- | --- | --- | --- | --- | --- | --- | --- | --- |
| CN(C)c1ccc([C@H]2C[C@@]3(C)[C@@H](CC[C@@]3(O)C#CC3CC3)[C@@H]3CCC4=CC(=O)CC[C@]4(C)[C@H]32)cc1 | 1490 | 1450 | > 2500 | 28.5 | inactive | 5.4 | 100 | 53 | 70 |  |  |  |  |  |  |
| CN(C)c1ccc([C@H]2C[C@@]3(C)[C@@H](CC[C@@]3(O)C#CC(C)(C)C)[C@@H]3CCC4=CC(=O)CC[C@]4(C)[C@H]32)cc1 | 2490 | > 5000 | > 2500 | 33.6 | inactive | 7.4 | 100 | 71 | 84 | 70 |  |  |  |  |  |
| CN(C)c1ccc([C@H]2C[C@@]3(C)[C@@H](CC[C@@]3(O)C#CC(C)(C)C)[C@@H]3CCC4=CC(=O)CCC4=C32)cc1 | 14.4 | 129 |  |  | inactive |  | 100 |  |  | 10 to 30 | 8 | 7.5 |  |  |  |
| CC(C)(C)C#C[C@]1(O)CC[C@H]2[C@@H]3CCC4=CC(=O)CC[C@@H]4[C@H]3[C@@H](c3ccc(N4CCOCC4)cc3)C[C@@]21C | 4.8 | 208 | > 2500 | 10.3 | inactive | 5.1 | 100 |  |  | 10 to 30 |  |  |  |  |  |
| CC#C[C@]1(O)CC[C@H]2[C@@H]3CCC4=CC(=O)CCC4=C3[C@@H](c3ccc(N(C)C)cc3)C[C@@]21C [MIFEPRISTONE] |  |  |  |  |  |  |  |  |  |  |  |  | > 1160 | 3 (≈ 1.29 µg/mL) | 5.4 (≈ 2.32 µg/mL) |
